ChEMBL document CHEMBL1157464, “1-[(3-Aryloxy-3-aryl)propyl]-1H-imidazoles, new imidazoles with potent activity against Candida albicans and dermatophytes. Synthesis, structure-activity relationship, and molecular modeling studies” (J Med Chem, 2008)
Converted amounts (≈) assume the structure as drawn.

Assays:
[1] = test system: Candida parapsilosis; assay: Antifungal activity against Candida parapsilosis ATCC 22019 at 35 degC after 48 hrs by broth microdilution test; format: functional; details: Lodderomyces parapsilosis, ATCC 22019, 48 h; for MFC: read-out: MFC; for MIC: read-out: MIC
Summary of the method: (§1)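 Broth microdilution per NCCLS M27-A2. Stocks in 100% DMSO, diluted in RPMI 1640 with 0.165 M MOPS at pH 7.0; final range 0.25–128 µg/mL. Inoculum 1000–5000 cells/mL from SDA subcultures. […] C. parapsilosis ATCC22019 served as QC strain.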

[2] = test system: Candida albicans; assay: Antifungal activity against Candida albicans ATCC 10261 at 35 degC after 48 hrs by broth microdilution test; format: functional; details: Candida albicans, ATCC 10261, 48 h; for MIC: read-out: MIC; for MIC50: read-out: MIC50; for MIC90: read-out: MIC90; summary of the method: as §1
[3] = test system: Candida albicans; assay: Antifungal activity against Candida albicans ATCC 10261 at 35 degC after 48 to 96 hrs by broth microdilution test; format: functional; details: for MFC: Candida albicans, ATCC 10261, read-out: MFC
Summary of the method: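 Minimal fungicidal concentration for Candida. […] MFC is the lowest concentration allowing fewer than two colonies (99% killing).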

[4] = Cytotoxicity against human U937 cells assessed as reduction of cell viability after 24 hrs by MTT assay; format: cell-based, U-937
Summary of the method: (§2)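 U937 and K562 cells, from ATCC, plated at 5 × 10^4/mL in phenol-red-free RPMI-1640 with 20% FBS and penicillin/streptomycin. Compounds added 2 h later at 25–100 µg/mL, then 24 h at 37 °C. MTT at 1 mg/mL for 3 h, formazan dissolved in isopropanol with 0.1 N HCl, absorbance read at 570 nm. CC50 is the concentration reducing viability by 50% versus the drug-free control.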

[5] = Cytotoxicity against human K562 cells after assessed as reduction of cell viability 24 hrs by MTT assay; format: cell-based; summary of the method: as §2
[6] = Therapeutic index, ratio of CC50 for human U937 cells to MIC90 for Candida albicans ATCC 10261; format: cell-based, U-937
Summary of the method: (§3)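 Therapeutic index calculated as CC50 in the given cell line divided by MIC90.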

[7] = Therapeutic index, ratio of CC50 for human K562 cells to MIC90 for Candida albicans ATCC 10261; format: cell-based; summary of the method: as §3
[8] = test system: Candida albicans; assay: Antifungal activity against fluconazole-resistant Candida albicans isolated from oropharyngeal or vaginal disease patient after 48 hrs by broth microdilution test; format: functional
[9] = test system: Candida albicans; assay: Antifungal activity against fluconazole-sensitive Candida albicans Fe40 at 35 degC after 48 hrs by broth microdilution test; format: functional; summary of the method: as §1
[10] = test system: Arthrodermataceae; assay: Antifungal activity against dermatophytes at 28 degC after 7 days by broth microdilution test; format: functional; details: 168 h
Summary of the method: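 Ten clinical isolates (two M. canis, five M. gypseum, three T. mentagrophytes) tested by NCCLS M38-A broth microdilution in MOPS-buffered RPMI 1640, pH 7.0, over 0.25–128 µg/mL. Conidial/hyphal suspension from PDA slants (28 °C, 7 days) adjusted to 65–70% transmittance at OD530, then diluted 1:50.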

[11] = test system: Arthrodermataceae; assay: Antifungal activity against dermatophytes at 28 degC after 5 days by broth microdilution test; details: for MFC: Arthrodermataceae
[12] = test system: Arthrodermataceae; assay: Antifungal activity against dermatophytes at 28 degC after 48 to 96 hrs by broth microdilution test

Row | Compound | MFC [1] [µg/mL] | MIC [1] [µg/mL] | MIC [2] [µg/mL] | MIC50 [2] [µg/mL] | MIC90 [2] [µg/mL] | MFC50 [3] [µg/mL] | MFC90 [3] [µg/mL] | MFC [3] [µg/mL] | CC50 at 24 h [4] [µM] | CC50 at 24 h [5] [µM] | selectivity ratio [6] | selectivity ratio [7] | MIC [8] [µg/mL] | MIC [9] [µg/mL] | MIC [10] [µg/mL] | MIC50 [10] [µg/mL] | MIC90 [10] [µg/mL] | MFC90 [11] [µg/mL] | MFC [11] [µg/mL] | MFC50 [12] [µg/mL]
1 | Cc1ccc(C(CCn2ccnc2)Oc2ccc(Cl)cc2)cc1 (stereo not given) | 8 (≈ 24.5 µM) | 4 (≈ 12.2 µM) | 2.4 (≈ 7.34 µM) | 2 (≈ 6.12 µM) | 4 (≈ 12.2 µM) | 8 (≈ 24.5 µM) | 16 (≈ 49 µM) | 12 (≈ 36.7 µM) | 168 | 171 | 42 | 42.8 | 3.6 (≈ 11 µM) | 2 (≈ 6.12 µM) | 3.8 (≈ 11.6 µM) | 4 (≈ 12.2 µM) | 4 (≈ 12.2 µM) | 32 (≈ 97.9 µM) | 25.6 (≈ 78.3 µM) | 32 (≈ 97.9 µM)
2 | Cc1ccc(OC(CCCn2ccnc2)c2ccc(Cl)cc2)cc1 (stereo not given) | 0.25 (≈ 0.733 µM) | 0.03 (≈ 0.088 µM) | 2.1 (≈ 6.16 µM) | 2 (≈ 5.87 µM) | 4 (≈ 11.7 µM) | 4 (≈ 11.7 µM) | 8 (≈ 23.5 µM) | 5.6 (≈ 16.4 µM) | 350 | 259 | 87.5 | 64.8 |  |  |  |  |  |  |  | 
3 | Cc1ccc(OC(CCn2ccnc2)c2ccc(F)cc2)cc1 (stereo not given) | 32 (≈ 103 µM) | 4 (≈ 12.9 µM) | 7 (≈ 22.6 µM) | 4 (≈ 12.9 µM) | 8 (≈ 25.8 µM) | 16 (≈ 51.6 µM) | 32 (≈ 103 µM) | 23 (≈ 74.1 µM) | 120 | 383 |  |  | 9.6 (≈ 30.9 µM) | 4 (≈ 12.9 µM) | 10 (≈ 32.2 µM) | 8 (≈ 25.8 µM) | 16 (≈ 51.6 µM) | 16 (≈ 51.6 µM) | 16 (≈ 51.6 µM) | 16 (≈ 51.6 µM)
4 | Fc1ccc(C(CCn2ccnc2)Oc2ccc(Cl)cc2Cl)cc1 (stereo not given) | 4 (≈ 11 µM) | 0.5 (≈ 1.37 µM) | 2.9 (≈ 7.94 µM) | 4 (≈ 11 µM) | 4 (≈ 11 µM) | 8 (≈ 21.9 µM) | 8 (≈ 21.9 µM) | 6.9 (≈ 18.9 µM) | 120 | 74.2 |  |  | 5.6 (≈ 15.3 µM) | 2 (≈ 5.48 µM) | 13.5 (≈ 37 µM) | 16 (≈ 43.8 µM) | 16 (≈ 43.8 µM) | 64 (≈ 175 µM) | 41 (≈ 112 µM) | 32 (≈ 87.6 µM)
5 | Clc1ccc(COC(Cn2ccnc2)c2ccc(Cl)cc2Cl)cc1 (stereo not given) [ECONAZOLE] | 2 (≈ 5.24 µM) | 2 (≈ 5.24 µM) | 4.3 (≈ 11.3 µM) | 4 (≈ 10.5 µM) | 8 (≈ 21 µM) | 16 (≈ 41.9 µM) | 32 (≈ 83.8 µM) | 15 (≈ 39.4 µM) | 108 | 70 | 13.5 | 8.8 |  |  | 2.1 (≈ 5.5 µM) | 1 (≈ 2.62 µM) | 4 (≈ 10.5 µM) | 8 (≈ 21 µM) | 6 (≈ 15.7 µM) | 4 (≈ 10.5 µM)
6 | Clc1ccc(C(CCn2ccnc2)Oc2ccc(Cl)cc2Cl)cc1 (stereo not given) | 8 (≈ 21 µM) | 1 (≈ 2.62 µM) | 2.85 (≈ 7.47 µM) | 2 (≈ 5.24 µM) | 4 (≈ 10.5 µM) | 4 (≈ 10.5 µM) | 8 (≈ 21 µM) | 5.12 (≈ 13.4 µM) | 172 | 68.8 |  |  | 6.4 (≈ 16.8 µM) | 2 (≈ 5.24 µM) | 9.8 (≈ 25.7 µM) | 8 (≈ 21 µM) | 16 (≈ 41.9 µM) | 16 (≈ 41.9 µM) | 11 (≈ 28.8 µM) | 8 (≈ 21 µM)
7 | Clc1ccc(C(CCn2ccnc2)Oc2ccccc2)cc1 (stereo not given) | 16 (≈ 51.2 µM) | 4 (≈ 12.8 µM) | 8.8 (≈ 28.1 µM) | 8 (≈ 25.6 µM) | 16 (≈ 51.2 µM) | 16 (≈ 51.2 µM) | 64 (≈ 205 µM) | 29.2 (≈ 93.4 µM) | 248 | 186 |  |  | 14.4 (≈ 46 µM) | 8 (≈ 25.6 µM) | 7.2 (≈ 23 µM) | 8 (≈ 25.6 µM) | 8 (≈ 25.6 µM) | 32 (≈ 102 µM) | 30.4 (≈ 97.2 µM) | 32 (≈ 102 µM)
8 | Fc1ccc(C(CCn2ccnc2)Oc2cc(Cl)cc(Cl)c2)cc1 (stereo not given) | 4 (≈ 11 µM) | 1 (≈ 2.74 µM) | 8.8 (≈ 24.1 µM) | 8 (≈ 21.9 µM) | 16 (≈ 43.8 µM) | 16 (≈ 43.8 µM) | 16 (≈ 43.8 µM) | 11.7 (≈ 32 µM) | 160 | 98.1 |  |  | 12.8 (≈ 35 µM) | 8 (≈ 21.9 µM) | 16.2 (≈ 44.4 µM) | 16 (≈ 43.8 µM) | 16 (≈ 43.8 µM) | 32 (≈ 87.6 µM) | 28.5 (≈ 78 µM) | 32 (≈ 87.6 µM)
9 | OC(Cn1cncn1)(Cn1cncn1)c1ccc(F)cc1F [FLUCONAZOLE] | 8 (≈ 26.1 µM) | 0.5 (≈ 1.63 µM) | 15.3 (≈ 50 µM) | 2 (≈ 6.53 µM) | 64 (≈ 209 µM) |  |  | > 64 | 328 | 385 | 5.1 | 6 | 128 (≈ 418 µM) | 0.25 (≈ 0.816 µM) |  |  |  |  |  | 
10 | Cc1ccc(OC(CCn2ccnc2)c2ccc(C)cc2)cc1 (stereo not given) | 8 (≈ 26.1 µM) | 2 (≈ 6.53 µM) | 4 (≈ 13.1 µM) | 4 (≈ 13.1 µM) | 4 (≈ 13.1 µM) | 16 (≈ 52.2 µM) | 32 (≈ 104 µM) | 20.5 (≈ 66.9 µM) | 263 | 191 |  |  | 4.8 (≈ 15.7 µM) | 4 (≈ 13.1 µM) | 8 (≈ 26.1 µM) | 8 (≈ 26.1 µM) | 8 (≈ 26.1 µM) | 32 (≈ 104 µM) | 30.4 (≈ 99.2 µM) | 32 (≈ 104 µM)
